According to the EternaBench riboswitch data:

Test system: MS2 coat protein
Test: apparent Kd, MS2 coat protein; higher = weaker binding; RNA-MaP array; FMN 200 µM where present
Outline: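 Designs on Illumina sequencing-chip clusters, transcribed by stalled E. coli RNA polymerase, were exposed to SNAP-549-labelled MS2 coat protein in doubling steps from 0.7 or 1.5 nM up to 3 µM, without and then with constant ligand. The buffer held 100 mM Tris-HCl pH 7.5, 80 mM KCl, 4 mM MgCl2, BSA, DTT, yeast tRNA and Tween-20. Apparent Kd values are medians of filtered per-cluster binding-curve fits to green signal normalised to red-channel RNA signal and control-cluster median Fmax.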

[1] = designed as: OFF switch for flavin mononucleotide, no ligand
[2] = ligand present: flavin mononucleotide, designed as: OFF switch for flavin mononucleotide
[3] = designed as: ON switch for flavin mononucleotide, no ligand
[4] = ligand present: flavin mononucleotide, designed as: ON switch for flavin mononucleotide

UUAGUUACGGGAGGAUAUGUCACCCUGGGUCACAUGAGGAUCACCCAUGUGACAGAAGGCCCAAUUAUGGUGCCCAGGGCGCCU
apparent Kd [1]: 5.84 nM | apparent Kd [2]: 22.8 nM

UUAUACUGAGAGAAGGUUCAAACUACAUAUUGCAUACAUGAGGAUCACCCAUGUUGGUGAAUAAGAAAGGAUAUUUUACUAUAU
apparent Kd [1]: 44 nM | apparent Kd [2]: 32.4 nM

UUAUAUAAUGUGAGGAUAUGCUGGUCCUUGGAUCAGCAGAAGGCACAUGAGGAUCACCCAUGUAGUAAAUUUUA
apparent Kd [1]: 19 nM | apparent Kd [2]: 24.4 nM

UUAUCUUGUCAAGGAUAUGUAGUAUUGAUCUGAAAACAUGAGGAUCACCCAUGUAUACGGUGGGAACAGAAGGUGAAUGUUGAA
apparent Kd [1]: 679 nM | apparent Kd [2]: 670 nM

UUAUGUCGCGUAGGAUAUCAUUAGAUUUGUAAUUUAAUUGUAAUUUCGAUAUGAGAAGGACGUACACAUGAGGAUCACCCAUGU
apparent Kd [1]: 16.4 nM | apparent Kd [2]: 14.2 nM

UUAUUAUAUGUAGGAUAUGCAUAUUAUUAUUAUGCAGAAGGACAUGAGGAUCACCCAUGUAUAUUAUUAUUGUAUAUUAUAUAU
apparent Kd [1]: 28.4 nM | apparent Kd [2]: 46.1 nM

UUAUUUAUACAAGGAUAUCAGUUAGUUACAAUUCCUACAUGAGGAUCACCCAUGUUUUUUUUUUUUGAGAAGGUGUAUUGUCUG
apparent Kd [3]: 45.2 nM | apparent Kd [4]: 52.9 nM

UUAUUUAUACAAGGAUAUCUAUUGUUAAUACGACUUACAUGAGGAUCACCCAUGUUUUUAUGUUUAGAGAAGGUGUAUUUUCAG
apparent Kd [3]: 41.4 nM | apparent Kd [4]: 31.8 nM

UUAUUUAUGCAAGGAUAUCAUUAAUUUUUACGUCCUACAUGAGGAUCACCCAUGUUUAGUUUAUUUGAGAAGGUGCAUUGUCUG
apparent Kd [3]: 38.4 nM | apparent Kd [4]: 27.6 nM

UUAUUUAUGUAAGGAUAUCGAUGAUAUACACAUCCGACAUGAGGAUCACCCAUGUUUUAUUUUGUCGAGAAGGUACAUUGUCGG
apparent Kd [3]: 56.2 nM | apparent Kd [4]: 47 nM

UUCAACGAUGAAGGAUAUCUAUAAACAUGAGGACAUGAGGAUCACCCAUGUUGAUCACCCAUGUAGGAGAAGGUCAACAUGAGG
apparent Kd [3]: 220 nM | apparent Kd [4]: 68.2 nM

UUCAGACAUGAGGAUCACCCAUGUGAGGAUAUGAUGCGAUCGUCGAAAGACGAUAGCAUCAGAAGGCACAAAUG
apparent Kd [1]: 103 nM | apparent Kd [2]: 156 nM

UUCAUCAAUGAAGGAUAUCUAUAUCCAACAUGAGGAUCACCCAUGUUGAGGAUCACCUAUGUAAAGGAGAAGGUUAAUAUAACU
apparent Kd [3]: 6.83 nM | apparent Kd [4]: 6.32 nM

UUCCUACAUGAGGAUCACCCAUGUCAGGAUAUCUCCUCACCGCGAAUGGGCAGUGAAUAGAGAAGGGACAGGAA
apparent Kd [1]: 11.9 nM | apparent Kd [2]: 15.9 nM

UUCCUCGUUGUGAGGAUAUCGUCCUAUUUUUGUUACGAGAAGGCACAUGAGGAUCACCCAUGUUACUUGAUGUU
apparent Kd [1]: 19.9 nM | apparent Kd [2]: 71 nM

UUCGAACAAGUCAGGAUAUGGUUAUUGGUGUGUGACUAGAAGGGACAUGAGGAUCACCCAUGUGCACCUACCAU
apparent Kd [1]: 16 nM | apparent Kd [2]: 16.7 nM

UUCGCUGUGGUGUGGCGAGGCUCGUAAGAAGGGUGAUGCACAUGAGGAUCACCCAUGUAAGCCUUACAGGAUAUUGCUAGCCGA
apparent Kd [3]: 539 nM | apparent Kd [4]: 195 nM

UUCGUGCAGCUUUGCUGUACGAGUACAUGAGGAUCACCCAUGUAGGAUAUGGUACGCUUUGCGUGCUAGAAGGAUAUGUGUAGC
apparent Kd [1]: 33 nM | apparent Kd [2]: 37 nM

UUCUUACGAGGAUAUCGAUUGUGGUACAUGAGGAUCACCCAUGUAUGUGAUAUUGUAUUUCGAGAAGGCGUUCAGU
apparent Kd [1]: 26.4 nM | apparent Kd [2]: 24.1 nM

UUCUUGGCAGGAUAUGCUCUUUUAGACAUGAGGAUCACCCAUGUGUUUAUUCUUUUUUUUGCAGAAGGGCCUUAAU
apparent Kd [1]: 93.9 nM | apparent Kd [2]: 88.8 nM

UUGAAGAACUAAGGAUAUUGAAUACAUAUGUUUAACAUGAGGAUCACCCAUGUGGGUUGCGGUAUCGAGAAGGUAGAUUACUAG
apparent Kd [3]: 115 nM | apparent Kd [4]: 104 nM

UUGAAUUAAAAGGAUAUGGGAGUCGAUAGACACCCAGAAGGUUUAACAUGAGGAUCACCCAUGUGUCCUAUCAA
apparent Kd [1]: 23.1 nM | apparent Kd [2]: 31.4 nM

UUGAAUUGAAACAUGAGGAUCACCCAUGUGUCAUAAUUGACAUAGGAUAUGUUUAUACUUUUAAAAUAGAAGGAUGACGAUACU
apparent Kd [3]: 13.8 nM | apparent Kd [4]: 11.8 nM
